The source made the active and inactive calls. The rule behind the calls is not given here.
How the values were obtained:
Peritoneal macrophage [1] = test: Cytotoxicity against C57BL/6 mouse peritoneal macrophage cells infected with 3.125 uM compound pretreated trypomastigotes and measured after 24 hrs by LDH release assay; type: cell-based
Method in brief: (§1)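 Thioglycolate-elicited peritoneal macrophages from female C57BL/6 mice, 2 × 10^5/well, infected or not with T. cruzi Y trypomastigotes (5:1, 2 h). Either the cells got 3.125–50 µM compound or IFN-γ 100 ng/mL, or the parasites were pre-treated 1 h at 3.125 µM. LDH in supernatant measured at 24 h. Three experiments in triplicate.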

Peritoneal macrophage [2] = test: Cytotoxicity against C57BL/6 mouse peritoneal macrophages assessed as reduction in cell viability at 3.125 uM measured after 24 hrs by LDH release assay; type: cell-based; method in brief: as §1
cathepsin S [3] = molecular target: T1, cathepsin S (Homo sapiens, UniProt P25774); test: Inhibition of recombinant human cathepsin S expressed in Escherichia coli at 100 uM using Z-VVR-AMC as substrate and measured after 15 mins without preincubation by microplate reader based assay relative to control; settings: probe Z-VVR-AMC
Method in brief: (§2)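 Run with or without 5 min compound–enzyme pre-incubation. AMC fluorescence at 380/460 nm over 15 min. Inhibition relative to DMSO (2% final); E64 1 µM as positive control. Two independent experiments, each in triplicate.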

cathepsin B = cathepsin B (Rattus norvegicus, UniProt P00787); test: Inhibition of rat cathepsin B at 100 uM using Z-FR-AMC as substrate preincubated for 5 mins followed by substrate addition and measured after 15 mins by microplate reader based assay relative to control; settings: probe Z-FR-AMC
[4] = molecular target: Rhodesain (Trypanosoma brucei rhodesiense) (UniProt Q95PM0); test: Inhibition of recombinant Trypanosoma brucei rhodesain expressed in Pichia pastoris at 300 uM using Z-FR-AMC as substrate preincubated for 10 mins followed by substrate addition and measured at 12 sec interval for 5 mins by fluorimetric analysis relative to control; settings: time 15.0 min
Method in brief: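 Run with no pre-incubation or with 10 min enzyme-compound pre-incubation. Fluorescence read at 340/440 nm. Concentration was set by solubility under assay conditions. Inhibition is against DMSO, with E-64 as positive control; triplicate.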

[5] = molecular target: Cruzipain (Trypanosoma cruzi) (UniProt P25779); test: Inhibition of recombinant Trypanosoma cruzi cruzain at 5 uM using Z-FR-AMC as substrate and measured at 12 sec interval for 5 mins without preincubation by fluorimetric analysis relative to control
Method in brief: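 Recombinant rhodesain or cruzain (1 nM) in 0.1 M sodium acetate pH 5.5, 0.01% Triton X-100, 1 mM β-mercaptoethanol. Compound at a single concentration, either without or after 10 min enzyme pre-incubation. Inhibition is relative to DMSO, with E-64 as positive control. Done in duplicate (primary screen) or triplicate.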

[6] = test system: Trypanosoma brucei brucei; test: Trypanocidal activity against Trypanosoma brucei brucei Squib 427 assessed as reduction in parasite viability; type: functional, organism-based
Trypanosoma cruzi [7] = test: Trypanocidal activity against Trypanosoma cruzi Y strain trypomastigotes infected in C57BL/6 mouse peritoneal macrophage assessed as reduction in number of trypomastigotes release and measured after day 3 to day 11 post-infection by Neubauer chamber method; type: functional, organism-based; settings: time 11.0 day
Method in brief: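 Thioglycolate-elicited peritoneal macrophages from female C57BL/6 mice, 2 × 10^5/well, infected 2 h at 37°C with Y strain trypomastigotes at 5:1 (parasite:cell) and washed. They were then held with compound (3.125–50 µM) or IFN-γ 100 ng/mL. Trypomastigotes released into the supernatant were counted in a Neubauer chamber at several days after infection. Three independent experiments, each in triplicate.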

Trypanosoma cruzi [8] = test: Trypanocidal activity against Trypanosoma cruzi Y strain trypomastigotes pretreated with compound at 3.125 uM infected in macrophage assessed as reduction in number of trypomastigotes release measured after 7 days by Neubauer chamber method; type: functional, Peritoneal macrophage; design: scale not given: the % may be the effect or the level left; settings: time 7 day
Method in brief: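 Y strain trypomastigotes (1×10^6/mL) were incubated 1 h at 37°C in RPMIc with compound at 3.125 µM or medium alone. They were then pelleted, recounted and used to infect C57BL/6 peritoneal macrophages at 5:1 (parasite:cell) for 2 h. Trypomastigotes released into the supernatant were counted in a Neubauer chamber at 5, 7, 9 and 11 days. Three independent experiments, each in triplicate.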

Rhodesain [9] = molecular target: T2, Rhodesain (Trypanosoma brucei rhodesiense, UniProt Q95PM0); test: Inhibition of recombinant Trypanosoma brucei rhodesain expressed in Pichia pastoris using Z-FR-AMC as substrate and measured at 12 sec interval for 5 mins without preincubation by fluorimetric analysis
Method in brief: (§3)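 Rhodesain (1 nM) with Z-FR-AMC (2.5 µM) in 0.1 M sodium acetate pH 5.5, 0.01% Triton X-100, 1 mM β-mercaptoethanol, with or without 10 min enzyme-compound pre-incubation. Fluorescence read at 340/440 nm. IC50 by four-parameter nonlinear regression from at least six concentrations in triplicate, with at least two independent runs. Mean ± SEM reported.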

cathepsin S [10] = molecular target: T1, cathepsin S; test: Inhibition of recombinant human cathepsin S expressed in Escherichia coli at 100 uM using Z-VVR-AMC as substrate preincubated for 10 mins followed by substrate addition and measured after 15 mins by microplate reader based assay relative to control; settings: probe Z-VVR-AMC, in the assay text read “preincubated for 5 mins” for “preincubated for 10 mins”, time 20 min; method in brief: as §2
Peritoneal macrophage [11] = test: Effect on nitric oxide production in Trypanosoma cruzi Y strain trypomastigotes infected in C57BL/6 mouse peritoneal macrophage measured after 11 days by Griess reagent based assay; type: functional, tissue-based; settings: time 11.0 day
Method in brief: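 Peritoneal macrophages from C57BL/6 mice, infected with T. cruzi Y trypomastigotes at 5:1 for 2 h and/or stimulated with compound or IFN-γ. Supernatant taken 11 days later and mixed with Griess reagent for 10 min. Absorbance read at 540 nm to give nitrite. Three independent experiments in triplicate.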

Cruzipain [12] = molecular target: T3, Cruzipain (Trypanosoma cruzi, UniProt P25779); test: Competitive inhibition of recombinant Trypanosoma cruzi cruzain by Lineweaver-Burk plot analysis
Method in brief: (§4)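 Cruzain (recombinant, 1 nM) in 0.1 M sodium acetate pH 5.5 with 0.01% Triton X-100 and 1 mM β-mercaptoethanol; Z-FR-AMC 2.5 µM, read at 340/440 nm every 12 s for 5 min, with or without 10 min enzyme–compound pre-incubation. […] For mechanism and Ki, 0.3–20.0 µM substrate and five inhibitor levels were used, with Lineweaver-Burk plots.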

Cruzipain [13] = molecular target: T3, Cruzipain; test: Inhibition of recombinant Trypanosoma cruzi cruzain using Z-FR-AMC as substrate preincubated for 10 mins followed by substrate addition and measured at 12 sec interval for 5 mins by fluorimetric analysis; method in brief: as §4
Rhodesain [14] = molecular target: T2, Rhodesain; test: Mixed inhibition of recombinant Trypanosoma brucei rhodesain expressed in Pichia pastoris by Lineweaver-Burk plot analysis
Method in brief: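 Rhodesain rates were measured at six or more Z-FR-AMC levels (0.3–20.0 µM) and five inhibitor levels, in pH 5.5 acetate buffer with 0.01% Triton X-100 and 1 mM β-mercaptoethanol. Read at 340/440 nm. Mechanism and Ki come from Michaelis–Menten nonlinear fits and Lineweaver–Burk linear regression.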

Rhodesain [15] = molecular target: T2, Rhodesain; test: Inhibition of recombinant Trypanosoma brucei rhodesain expressed in Pichia pastoris using Z-FR-AMC as substrate preincubated for 10 mins followed by substrate addition and measured at 12 sec interval for 5 mins by fluorimetric analysis; method in brief: as §3

T2 sequence (Q95PM0 whole entry): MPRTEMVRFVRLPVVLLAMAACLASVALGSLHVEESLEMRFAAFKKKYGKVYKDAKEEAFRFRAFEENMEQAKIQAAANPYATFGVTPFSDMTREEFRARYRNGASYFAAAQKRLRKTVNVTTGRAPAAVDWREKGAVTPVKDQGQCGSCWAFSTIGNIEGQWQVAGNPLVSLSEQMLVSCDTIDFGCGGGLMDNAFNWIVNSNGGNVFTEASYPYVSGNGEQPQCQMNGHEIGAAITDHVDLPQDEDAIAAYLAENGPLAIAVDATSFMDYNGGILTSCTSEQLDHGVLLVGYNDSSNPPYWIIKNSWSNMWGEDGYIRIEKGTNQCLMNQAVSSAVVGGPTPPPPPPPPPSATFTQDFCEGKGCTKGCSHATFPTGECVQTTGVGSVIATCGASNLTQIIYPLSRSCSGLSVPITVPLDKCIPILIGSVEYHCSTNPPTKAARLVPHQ
T1 sequence (P25774 whole entry): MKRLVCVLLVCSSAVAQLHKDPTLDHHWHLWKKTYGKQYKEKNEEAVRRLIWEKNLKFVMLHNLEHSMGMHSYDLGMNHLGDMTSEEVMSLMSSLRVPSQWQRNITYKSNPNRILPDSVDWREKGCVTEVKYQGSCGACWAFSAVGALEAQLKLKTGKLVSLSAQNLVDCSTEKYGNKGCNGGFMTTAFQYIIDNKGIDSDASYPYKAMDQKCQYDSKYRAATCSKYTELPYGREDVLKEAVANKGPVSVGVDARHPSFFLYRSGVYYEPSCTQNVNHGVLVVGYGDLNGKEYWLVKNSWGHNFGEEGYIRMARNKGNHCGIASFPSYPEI
cathepsin B, sequence (P00787 whole entry): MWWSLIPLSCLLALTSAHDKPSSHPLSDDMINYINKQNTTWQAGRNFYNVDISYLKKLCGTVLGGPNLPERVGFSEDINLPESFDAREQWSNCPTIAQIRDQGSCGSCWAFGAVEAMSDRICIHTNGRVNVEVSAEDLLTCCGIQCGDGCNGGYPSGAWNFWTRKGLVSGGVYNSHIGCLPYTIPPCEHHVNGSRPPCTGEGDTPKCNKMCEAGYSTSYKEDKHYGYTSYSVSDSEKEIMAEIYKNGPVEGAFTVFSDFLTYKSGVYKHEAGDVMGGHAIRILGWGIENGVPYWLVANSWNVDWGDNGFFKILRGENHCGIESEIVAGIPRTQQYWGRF
Rhodesain (Trypanosoma brucei rhodesiense), sequence (Q95PM0 1-450): as the sequence (Q95PM0 whole entry) above
T3 sequence (P25779 whole entry): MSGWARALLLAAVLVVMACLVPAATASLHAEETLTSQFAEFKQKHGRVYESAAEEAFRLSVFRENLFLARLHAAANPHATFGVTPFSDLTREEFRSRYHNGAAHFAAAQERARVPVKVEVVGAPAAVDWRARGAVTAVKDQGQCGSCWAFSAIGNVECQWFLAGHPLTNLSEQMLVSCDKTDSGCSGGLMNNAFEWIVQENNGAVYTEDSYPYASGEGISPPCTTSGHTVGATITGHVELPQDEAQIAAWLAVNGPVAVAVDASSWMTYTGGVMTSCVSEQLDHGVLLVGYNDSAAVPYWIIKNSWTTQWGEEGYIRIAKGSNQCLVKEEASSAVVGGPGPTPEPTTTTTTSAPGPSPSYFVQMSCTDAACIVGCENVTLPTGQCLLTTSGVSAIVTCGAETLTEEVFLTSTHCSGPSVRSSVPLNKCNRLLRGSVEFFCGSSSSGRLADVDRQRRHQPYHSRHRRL
Cruzipain (Trypanosoma cruzi), sequence (P25779 123-467 limits assumed): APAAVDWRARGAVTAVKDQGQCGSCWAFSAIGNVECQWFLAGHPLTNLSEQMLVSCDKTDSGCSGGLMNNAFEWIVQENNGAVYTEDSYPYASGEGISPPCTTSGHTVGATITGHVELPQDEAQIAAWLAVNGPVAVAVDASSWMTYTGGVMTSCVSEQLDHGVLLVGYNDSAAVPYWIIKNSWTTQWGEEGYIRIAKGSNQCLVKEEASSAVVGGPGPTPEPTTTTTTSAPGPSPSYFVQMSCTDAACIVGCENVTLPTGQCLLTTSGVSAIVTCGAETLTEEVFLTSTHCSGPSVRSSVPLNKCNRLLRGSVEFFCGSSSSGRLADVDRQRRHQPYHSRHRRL

## Cl.Cl.Clc1cc(Br)ccc1-c1ccc(CNCC2CCNCC2)o1
Peritoneal macrophage [1]
  Activity: 30%
Peritoneal macrophage [2]
  Activity: Non-Toxic
Cathepsin S [3]
  inhibition at 0.25 h, 100 µM: 27.1%
Cathepsin B
  inhibition at 0.25 h, 100 µM: 3.2%
[4]
  inhibition: 75%
[5]
  inhibition: 29.1%
[6]
  IC50: 0.1 µM
Trypanosoma cruzi [7]
  Activity: Dose-dependent effect
Trypanosoma cruzi [8]
  Activity: 60%
Rhodesain [9]
  IC50: 53 µM
Cathepsin S [10]
  inhibition at 0.25 h, 100 µM: 29.8%
Peritoneal macrophage [11]
  Activity: inactive
Cruzipain [12]
  Ki: 3 µM

## Cn1c(=O)n(C)c2cc(CNCCNc3ccnc4cc(Cl)ccc34)ccc21
Cathepsin S [3]
  inhibition at 0.25 h, 100 µM: 4.7%
Cathepsin B
  inhibition at 0.25 h, 100 µM: 11.7%
[4]
  inhibition: 71%
[5]
  inhibition: 64.9%
Cruzipain [13]
  IC50: 51 µM
Rhodesain [14]
  Ki: 10 µM
Rhodesain [15]
  IC50: 38 µM
Cathepsin S [10]
  inhibition at 0.25 h, 100 µM: 8.4%
